The values that follow come from ChEMBL document CHEMBL1136979, “Discovery of 4-anilino-N-methylthieno[3,2-d]pyrimidines and 4-anilino-N-methylthieno[2,3-d]pyrimidines as potent apoptosis inducers” (Bioorg Med Chem Lett, 2009).

The subject of one series is T47D. The series is described as follows: Induction of apoptosis in human T47D cells assessed as caspase activation after 48 hrs by HTS assay. It is filed as functional, cell-based. In a few lines: (§1)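 Cell-based caspase activation HTS assay that reads cleavage of a fluorescent caspase-3 substrate in human breast cancer T47D or non-small cell lung cancer H1299 cells. Cells were exposed to compound for 48 h. EC50 is the mean ± SEM of three or more experiments.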

A further series has as its system NCI-H1299. The experiment in a line: Induction of apoptosis in human H1299 cells assessed as caspase activation after 48 hrs by HTS assay. The series is classed as functional, cell-based. Conditions: NCI-H1299, 48 h. An outline of the steps:
as §1

The nature of series [1]: Inhibition of tubulin polymerization by high-throughput assay.
In series [2] the test system is MX1. The experiment in a line: Antitumor activity against human MX1 cells xenografted in Crl:Nu/Nu-nuBR mouse assessed as tumor growth inhibition at 75 mg/kg, iv administered as single dose. It is filed as functional. The settings on record: read-out: TGI. An outline of the steps:
(§2)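 Nude (Crl:Nu/Nu-nuBR) mice bore established MX-1 xenografts of about 100 mm³. Compound was given iv as single doses of 35, 50 or 75 mg/kg on day 1, or at 7 mg/kg daily on days 1–5, against a vehicle group. Tumor growth inhibition was assessed against vehicle, with significance by Student's t-test.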

Another series deals with Mus musculus. The series is described as follows: Toxicity in Crl:Nu/Nu-nuBR mouse assessed as maximum body weight decrease at 75 mg/kg, iv administered as single dose. It is filed as organism-based. More on the design: dose 75 mg/kg, route intravenous; scale not given: the % may be the effect or the level left. The settings on record: in vivo.
Series [3] relates to MX1. The series is described as follows: Antitumor activity against human MX1 cells xenografted in iv dosed Crl:Nu/Nu-nuBR mouse assessed as tumor growth inhibition administered as single dose. It is filed as functional, organism-based. An outline of the steps: as §2
Background: In xenograft studies the graft and the host belong to different species.

One may read the EC50 as the concentration that produces a half-maximal response. One may read the IC50 as the concentration that gives 50% inhibition. Take `COc1ccc(N(C)c2nc(C)nc3scc(C)c23)cc1`: the concentration for a half-maximal effect (EC50) in the series with T47D was 4 nM; in the series with NCI-H1299, 15 nM. The compound further yielded an IC50 in series [1] of less than 1000 nM.
For `COc1ccc(N(C)c2ncnc3ccsc23)cc1` the same measures were 52 nM, 240 nM and less than 1000 nM.
The matching figures for `COc1ccc(N(C)c2ncnc3scc(C)c23)cc1`: 15 nM, 25 nM and less than 1000 nM.
With `COc1ccc(N(C)c2ncnc3c(C)csc23)cc1`, the EC50 in the series on T47D and with NCI-H1299 was 560 nM in each case.
In the case of `COc1ccc(Nc2ncnc3ccsc23)cc1`, the EC50 in the series on T47D and in the series with NCI-H1299 was greater than 10000 nM throughout.
As to `c1nc(NCc2ccc3c(c2)OCO3)c2sccc2n1`, the concentration giving a half-maximal response (EC50) in the series with T47D and in the series with NCI-H1299 was greater than 10000 nM each time.
Take `COc1ccc(N(C)c2nc(C)nc3ccsc23)cc1`: the EC50 in the series on T47D stood at 14 nM; in the series on NCI-H1299 it was 32 nM. Further, the half-maximal inhibitory concentration (IC50) in series [1] was less than 1000 nM.
Turning to `COc1ccc(N(C)c2ncnc3ccsc23)cc1OC`, the concentration for a half-maximal effect (EC50) with T47D is 1700 nM; with NCI-H1299, 2800 nM.
For `COc1ccc(Nc2ncnc3scc(C)c23)cc1` the same measures were greater than 10000 nM and greater than 10000 nM.
For the compound `COc1ccc(N(C)c2nc(C)nc3sccc23)cc1`, the concentration giving a half-maximal response (EC50) amounted to 8 nM in the series with T47D and 16 nM in the series with NCI-H1299. The inhibition in vivo at 75 mg/kg in the series with MX1 [2] worked out at 90%. For the same compound, the Activity in the series with Mus musculus was less than 10%; with MX1 [3] it was “Dose-dependent effect”. For the same compound, the half-maximal inhibitory concentration (IC50) in series [1] was less than 1000 nM.
Regarding `COc1ccccc1N(C)c1ncnc2ccsc12`, the concentration for a half-maximal effect (EC50) in the series with T47D and with NCI-H1299 was greater than 10000 nM throughout.
In the case of `COc1ccc(N(C)c2nc(C)nc3c(C)csc23)cc1`, the concentration giving a half-maximal response (EC50) in the series with T47D was found to be 240 nM; with NCI-H1299, 310 nM.
`COc1ccc(Nc2nc(C)nc3scc(C)c23)cc1`: the concentration for a half-maximal effect (EC50) in the series with T47D and in the series on NCI-H1299 was greater than 10000 nM in each case.
In the case of `COC(=O)c1ccc(N(C)c2ncnc3ccsc23)cc1`, the EC50 in the series on T47D is 190 nM; in the series with NCI-H1299 it was 340 nM.
For the compound `COc1cc2c(c(OC)c1OC)-c1ccc(OC)c(=O)cc1[C@@H](NC(C)=O)CC2` [COLCHICINE], the 50% effective concentration (EC50) was found to be 9 nM in the series with T47D and 50 nM in the series on NCI-H1299. The same compound came in with an IC50 in series [1] of 500 nM.
As for `COc1ccc(N(C)c2ncnc3cc(I)sc23)cc1`, the EC50 in the series on T47D and with NCI-H1299 was greater than 10000 nM throughout.
`COc1cc(OC)cc(N(C)c2ncnc3ccsc23)c1`: the EC50 in the series on T47D and in the series with NCI-H1299 was greater than 10000 nM in each case.
`COc1ccc(N(C)c2nc(C)nc3sc(C)c(C)c23)cc1`: the EC50 with T47D was 21 nM; in the series on NCI-H1299, 91 nM. Moreover, in series [1], the half-maximal inhibitory concentration (IC50) is less than 1000 nM.
Take `COc1ccc(N(C)c2nc(-c3ccccc3)nc3ccsc23)cc1`: the values for the EC50 in the series with T47D and in the series with NCI-H1299 were 340 nM and 630 nM, respectively.
For `c1ccc(-c2cc3ncnc(Nc4ccc5c(c4)OCO5)c3s2)cc1` the same measures were greater than 10000 nM and greater than 10000 nM.
On to `COc1ccc(N(C)c2nccc3ccsc23)cc1`, for which the EC50 with T47D and with NCI-H1299 was greater than 10000 nM in each case.
For the compound `COc1ccc(OC)c(N(C)c2ncnc3ccsc23)c1`, the EC50 in the series with T47D amounted to 2600 nM; in the series with NCI-H1299 it was 5000 nM.
`COc1ccc(N(C)c2ncnc3cc(-c4cccnc4)sc23)cc1`: the EC50 with T47D and in the series on NCI-H1299 was greater than 10000 nM each time.
For the compound `COc1ccc(N(C)c2ncnc3sc(C)c(C)c23)cc1`, the EC50 with T47D was found to be 24 nM; in the series on NCI-H1299 it was 53 nM. This compound also came in with an IC50 in series [1] of less than 1000 nM.
With `COc1cccc(N(C)c2ncnc3ccsc23)c1`, the concentration giving a half-maximal response (EC50) with T47D and in the series with NCI-H1299 was greater than 10000 nM each time.
For the compound `c1ccc(-c2cc3ncnc(NCc4ccc5c(c4)OCO5)c3s2)cc1`, the half-maximal effective concentration (EC50) in the series on T47D is 1000 nM; with NCI-H1299, 700 nM.
Consider `COc1ccc(N(C)c2nc(C)nc3ccccc23)cc1` [VERUBULIN], for which the results for the EC50 in the series with T47D and in the series on NCI-H1299 were 2 nM and 6 nM, respectively.
For the compound `COc1ccc(N(C)c2ncnc3sccc23)cc1`, the EC50 with T47D turned out to be 22 nM; in the series with NCI-H1299 it was 44 nM. Further, the IC50 in series [1] is less than 1000 nM.
